Most compounds without a hit are left out; they make up all but 4.9% or so of the library.
STAT3 inh – reduces IL-6 driven STAT3 reporter signal. actives 0.89% (n = 190,000). inhibition, % at 5.5 µM. U3A cells, IL-6 STAT3-luciferase reporter, luminescence; host cell line lacks STAT1;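 active means inhibition above the mean inhibition across all screened compounds plus 3 SD, cut at about 44% in these data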;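 further: 0% = DMSO only wells and 100% = 100 µM nifuroxazide control wells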
STAT1 activator – STAT1 signaling activation | actives 2.6% (n = 200,000) | NIH 3T3 STAT1-luciferase reporter, IFN-gamma, luminescence; 100% = IFN-gamma alone, no compound | activation (% of control), % at 5.5 µM;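 active means activation above the screen-wide mean activation plus 3 SD, cut at about 130% in these data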;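 further: raw ratio to IFN-gamma control signal so 100% means no change and 0% no light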
STAT3 activator – activators of IL-6 induced STAT3 signaling; U3A cells, IL-6 STAT3-luciferase reporter, luminescence; 100% = signal with IL-6 EC80 alone; activation (% of control), % at 5.6 µM; actives 0.91% (n = 190,000); AID 871;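 active means activation above the screen-wide mean of compound activation plus 3 SD, cut at about 130% in these data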;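 further: 0% = background luminescence of wells with medium and substrate only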
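Test system: STAT3-luciferase reporter U3A cells; Detection: reporter luminescence signal; Times: 1 h compound pre-exposure, 6 h IL-6 stimulation, 37 °C; Benchmarks: IL-6-only high control; Also added: IL-6 stimulus at 33 ng/mL final.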
NF-kB neuron act – NF-kB expression increase, human neuronal cells; NF-kB reporter expression; active compounds read high; fold change at 12.5 µM; actives 1.6% (n = 190,000); AID 1239; in the data active means fold change above about 3.3
APP 5'UTR act – APP 5'UTR luciferase reporter activation; activation, % at 2 µM; SH-SY5Y APP 5'UTR luciferase reporter, luminescence; zero percent = DMSO vehicle wells; AID 1276; actives 1% (n = 190,000);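 active means activation above a set limit, based on mean plus 3 SD of controls, cut at about 140% in these data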
STAT1 inh – inhibitors of IFN-gamma induced STAT1 signaling | NIH 3T3 STAT1-luciferase reporter, luminescence | inhibition, % at 5.5 µM | actives 0.35% (n = 200,000);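 active means inhibition above a set limit, the mean inhibition across all tested compounds plus 3 SD, cut at about 34% in these data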;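 further: 0% = IFN-gamma with DMSO and 100% = IFN-gamma with 300 µM nifuroxazide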
STAT1 act conf – confirmation of STAT1 signaling activators. shares compounds with STAT1 activator. NIH 3T3 STAT1-luciferase reporter, IFN-gamma potentiation, luminescence; 100% = IFN-gamma EC80 alone, no compound. activation (% of control), % at 5.7 µM. actives 97% (n = 1,200);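 active means activation above a set limit carried over from the earlier primary STAT1 screen, cut at about 140% in these data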;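 further: simple ratio to median IFN-gamma plus DMSO wells so 0% means no light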
NFkB act STAT1ct – counter-screen for STAT1 activators: NF-kappaB activation. shares compounds with STAT1 activator. HEK293T NF-kB luciferase reporter, TNF-alpha stimulated, luminescence; 100% = TNF-alpha with vehicle only. activation (% of control), % at 5.7 µM. actives 43% (n = 1,200);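 active means activation above the mean of solvent-only control wells plus 3 SD, set per campaign, cut at about 130% in these data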;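 further: TNF-alpha given at a submaximal dose yielding about 80% of full reporter signal; values are well signal over median control so 100% means no change and 0% no light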
STAT3 act STAT1c – activates human STAT3, counter-screen to STAT1 activators | actives 46% (n = 1,200) | U3A cells STAT3-luciferase reporter, IL-6, luminescence; cells lack STAT1; 100 = IL-6 alone, no compound effect | activation (% of control), % at 5.7 µM | shares compounds with STAT1 activator;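 active means activation above the solvent-only control well mean plus 3 SD, set per plate batch, cut at about 110% in these data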;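 further: 0% = no luminescence and 100% = median IL-6 plus DMSO wells; higher means more STAT3 reporter activation so hits are non-selective activators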
* hit, by the source's call; nt = no result shown.

SMILES	STAT3 inh	STAT1 activator	STAT3 activator	NF-kB neuron act	APP 5'UTR act	STAT1 inh	STAT1 act conf	NFkB act STAT1ct	STAT3 act STAT1c
O=C(COC(=O)CCC(=O)c1cccs1)Nc1ccccc1[N+](=O)[O-]	-25	101	123	1.2	13	-2	nt	nt	nt
O=C(Oc1oc(-c2ccco2)nc1C=Nc1ccccc1)c1ccoc1	6	104	100	2.3	-16	-4	nt	nt	nt
O=C(Nc1ccc2c(c1)CCC2)c1ccccc1	16	181*	84	8*	172*	-89	237*	132	102
O=C(Nc1ccc(-c2nnc(-c3ccccc3)o2)cc1)C(F)(F)F	1	114	104	1.9	21	-15	nt	nt	nt
Cc1ccc(-c2csc(N/N=C/C=C/c3ccccc3)n2)cc1	16	111	90	1.2	6	-12	nt	nt	nt
Cc1ccc(C2=NN(S(C)(=O)=O)C(c3ccc4nccnc4c3)C2)cc1 (stereo unspecified)	-6	123	103	2	17	-22	nt	nt	nt
COc1ccc(Nc2oc(-c3ccc(Cl)cc3)nc2C#N)cc1	-6	174*	109	3.3*	14	-81	208*	135*	124*
CC(=O)c1sc(Nc2nc3cc4c(cc3s2)OCO4)nc1C	14	174*	94	2.9	91	-82	190*	142*	103
O=C(Nc1ccccc1)c1ccc(S(=O)(=O)N2CCOCC2)cc1	11	97	92	1.4	20	3	nt	nt	nt
Cc1ccc(NC(=S)NC(=O)c2ccc(Br)o2)c(C)c1	15	152*	90	2.2	94	-59	164*	128	107
CC(C)(C)NC(=O)c1ccccc1NC(=O)C1CCCO1 (stereo unspecified)	10	106	98	0.92	20	-8	nt	nt	nt
c1ccc2c(c1)oc1c(Nc3ccc4c(c3)OCCO4)ncnc12	8	180*	94	5*	164*	-88	260*	141*	114*
COc1cc(/C=N/OCC(=O)Nc2cc(C)cc(C)c2)ccc1OCc1ccc(Cl)cc1	-16	152*	111	4.1*	102	-58	183*	132	113*
COC(=O)CSc1nc2cc(C)ccc2cc1C#N	8	156*	95	6.3*	138*	-62	224*	142*	106
CCN(/C=N/c1sc2c(c1C#N)CCCCC2)CC	-20	158*	121	4.2*	117	-63	182*	135*	125*
Cc1cc(C)nc(NC(=O)Nc2ccc3c(c2)OCO3)c1	19	156*	86	3	228*	-62	204*	128	99
COc1ccc(Nc2nc3ccccc3s2)cc1	5	159*	98	7.2*	164*	-61	224*	143*	106
O=C1NC(=S)S/C1=C/c1ccc(Oc2cnccn2)cc1	1	104	101	1.6	-19	-4	nt	nt	nt
CSc1ccc(C(=O)C2CCCN(S(=O)(=O)c3c(C)noc3C)C2)cc1 (stereo unspecified)	6	92	100	1.4	-8	8	nt	nt	nt
CCCC(=O)Nc1ccc(-c2nc3cc(C)c(C)cc3o2)cc1	14	202*	88	4.7*	53	-113	224*	141*	122*
O=C(Nc1nc2ccccc2s1)c1ccc(N2CCCCC2)c([N+](=O)[O-])c1	30	166*	74	2.5	116	-72	197*	118	100
O=C(Nc1ccc2oc(-c3ccccc3)nc2c1)C1CCCO1 (stereo unspecified)	-9	155*	112	3.6*	147*	-63	182*	134*	102
O=C(Nc1ccccc1)c1sc2cc(C(F)(F)F)cnc2c1-c1cccs1	12	104	96	1.6	-14	-5	nt	nt	nt
COc1ccc(N/C=C/C(=O)c2ccc3c(c2)OCO3)cc1OC	22	161*	87	1.8	13	-67	178*	136*	105
Nc1nc2ccc(-c3nc4ccccc4o3)cc2s1	20	152*	84	10*	157*	-57	231*	130	102
SMILES	STAT3 inh	STAT1 activator	STAT3 activator	NF-kB neuron act	APP 5'UTR act	STAT1 inh	STAT1 act conf	NFkB act STAT1ct	STAT3 act STAT1c
CC(/C=N/Nc1nc(C)cc(C)n1)=C\c1ccc(C(C)C)cc1	-7	107	110	1.2	14	-8	nt	nt	nt
O=C(NN/C(=N/S(=O)(=O)c1ccc(Cl)cc1)c1ccccc1)c1ccc(O)cc1	10	152*	92	1.3	129	-59	154*	108	111*
COC(=O)c1ccccc1NC(=O)C(C)Oc1ccccc1 (stereo unspecified)	7	95	98	0.97	-10	5	nt	nt	nt
COc1ccc([N+](=O)[O-])cc1NC(=O)C(C)Sc1nc(-c2ccccc2)cs1 (stereo unspecified)	-10	106	104	0.76	10	-7	nt	nt	nt
CCn1nnnc1SCC(=O)Nc1ccc2c(c1)OCO2	1	105	101	1.4	10	-8	nt	nt	nt
COc1ccc(OCC(O)CNC(=O)/C=C/c2cccc([N+](=O)[O-])c2)cc1 (stereo unspecified)	6	94	98	0.89	17	4	nt	nt	nt
COc1ccc(/C=C(\CC(=O)O)c2nc3ccccc3o2)cc1	-24	151*	120	0.9	76	-55	160*	136*	116*
Cc1scc(C(=O)N/N=C/c2ccc(Cl)s2)c1C	-6	151*	105	1.2	128	-58	181*	130	102
CCn1c(O)c(/C=C2\C=Nc3ccccc32)sc1=O	-27	178*	126	3.1	154*	-88	175*	140*	126*
CC1CC1C(=O)Nc1ccc(-c2ccccc2)cc1 (stereo unspecified)	5	155*	94	3.3*	121	-62	162*	127	97
S=C(NCCSCc1ccc(Cl)cc1Cl)Nc1ccccc1	22	98	90	1	4	3	nt	nt	nt
Cc1cccc2nc(CSc3nc4ccccc4[nH]3)cn12	13	111	91	1.3	6	-11	nt	nt	nt
O=C(COC(=O)c1ccccc1C(=O)c1ccc(Cl)cc1)NC(c1ccccc1)c1ccccc1	16	96	90	0.84	12	4	nt	nt	nt
C=CCn1c(SCC(=O)NC2CC2)nc2sc(CC)cc2c1=O	5	94	98	0.82	-18	4	nt	nt	nt

Compound activity: PubChem, several laboratories
